Measurements reported in ChEMBL document CHEMBL1121802, “Imine analogues of tricyclic antidepressants” (1981).

Assays:
Assay type in all cases: functional
Mus musculus [1] = assay: The effect on 24-hour mortality in mice following oral administration
Mus musculus [2] = assay: The effect on ataxia in mice following oral administration
Summary of the method: (§1)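 Observed at 0.5, 2, 5 and 24 h for ataxia (abnormal gait/imprecise movement), pupil diameter (dissecting microscope, 20×, micrometer), excitement (spontaneous running/jumping) and electroshock protection (corneal electrodes at 2 and 5 h). ED50 by Thompson method.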

Mus musculus [3] = assay: Compound was tested for antidepressant activity by determining the reversal of tetrabenazine-induced ptosis upon oral administration; 0.9-3.3
Summary of the method: (§2)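 Mice given test drug orally; 30 min later challenged with tetrabenazine (methanesulfonate) 32 mg/kg ip in 0.05 M KCl pH 2.0. Scored 1 h after test drug for exploratory activity and ptosis; ptosis antagonism = lid closure <50% in both eyes exactly 2 s after placing mouse facing observer. ED50 calculated by Thompson method.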

Mus musculus [4] = assay: Antidepressant activity by determining the decreased exploratory activity in mice upon oral administration; summary of the method: as §2
Mus musculus [5] = assay: The effect on electroshock protection in mice following oral administration; summary of the method: as §1
Mus musculus [6] = assay: The effect on excitement was measured in mice following oral administration; summary of the method: as §1
Mus musculus [7] = assay: Effect on pupil dilation was measured in mice upon oral administration; summary of the method: as §1
Mus musculus [8] = assay: Compound was tested for antidepressant activity by determining the reversal of tetrabenazine-induced ptosis upon oral administration; 2.7-5.1; summary of the method: as §2
Mus musculus [9] = assay: Compound was tested for antidepressant activity by determining the decreased exploratory activity in mice upon oral administration; 7.9-16; summary of the method: as §2
Mus musculus [10] = assay: Antidepressant activity by determining the reversal of tetrabenazine-induced ptosis upon oral administration; summary of the method: as §2
Mus musculus [11] = assay: Compound was tested for antidepressant activity by determining the reversal of tetrabenazine-induced ptosis upon oral administration; 3.0-73; summary of the method: as §2
Mus musculus [12] = assay: Compound was tested for antidepressant activity by determining the decreased exploratory activity in mice upon oral administration; 20-36; summary of the method: as §2
Mus musculus [13] = assay: Compound was tested for antidepressant activity by determining the reversal of tetrabenazine-induced ptosis upon oral administration; 5.8-15.6; summary of the method: as §2
Mus musculus [14] = assay: Compound was tested for antidepressant activity by determining the decreased exploratory activity in mice upon oral administration; summary of the method: as §2
Mus musculus [15] = assay: Compound was tested for antidepressant activity by determining the reversal of tetrabenazine-induced ptosis upon oral administration; 26-122; summary of the method: as §2
Mus musculus [16] = assay: Compound was tested for antidepressant activity by determining the decreased exploratory activity in mice upon oral administration; 39-238; summary of the method: as §2
Mus musculus [17] = assay: Compound was tested for antidepressant activity by determining the reversal of tetrabenazine-induced ptosis upon oral administration; 37-170; summary of the method: as §2
Mus musculus [18] = assay: Compound was tested for antidepressant activity by determining the reversal of tetrabenazine-induced ptosis upon oral administration; 10-57; summary of the method: as §2
Mus musculus [19] = assay: Compound was tested for antidepressant activity by determining the decreased exploratory activity in mice upon oral administration; 22-53; summary of the method: as §2
Mus musculus [20] = assay: Compound was tested for antidepressant activity by determining the reversal of tetrabenazine-induced ptosis upon oral administration; 6-21; summary of the method: as §2
Mus musculus [21] = assay: Compound was tested for antidepressant activity by determining the decreased exploratory activity in mice upon oral administration; 16-31; summary of the method: as §2
Mus musculus [22] = assay: Compound was tested for antidepressant activity by determining the reversal of tetrabenazine-induced ptosis upon oral administration; 2.2-6.2; summary of the method: as §2
Mus musculus [23] = assay: Compound was tested for antidepressant activity by determining the decreased exploratory activity in mice upon oral administration; 9.2-17; summary of the method: as §2

SMILES	ED50 (Mus musculus [1]) [mg/kg]	ED50 (Mus musculus [2]) [mg/kg]	ED50 (Mus musculus [4]) [mg/kg]	ED50 (Mus musculus [5]) [mg/kg]	ED50 (Mus musculus [6]) [mg/kg]	ED50 (Mus musculus [7]) [mg/kg]	ED50 (Mus musculus [10]) [mg/kg]	also measured
CN(C)CCCN=C1c2ccccc2C2CC2c2ccccc21 (stereo unspecified)	200	12	> 81	> 324	> 324	12	–	ED50 (Mus musculus [3]): 1.7 mg/kg
CN(C)CC/N=C1\c2ccccc2C2CC2c2ccc(Cl)cc21 (stereo unspecified)	200	20	–	200	60	12	–	ED50 (Mus musculus [8]): 3.7 mg/kg; ED50 (Mus musculus [9]): 11.2 mg/kg
CC(=O)N1Cc2ccccc2/C(=N\CCN(C)C)c2ccccc21	> 324	100	> 125	> 324	> 324	200	> 125	–
CN(C)CCCN=C(c1ccccc1)c1ccccc1	200	60	> 125	> 324	> 324	> 324	> 125	–
CN(C)CC/N=C1\c2ccccc2CSc2ccccc21	60	20	–	> 324	> 324	20	–	ED50 (Mus musculus [11]): 47 mg/kg; ED50 (Mus musculus [12]): 27 mg/kg
CCN(CC)CCN=C1c2ccccc2CCc2ccccc21	60	20	36	200	> 324	36	> 125	–
CN(C)CCCN=c1c2ccccc2ccc2ccccc12	–	20	–	> 324	36	7	–	ED50 (Mus musculus [13]): 9.5 mg/kg; ED50 (Mus musculus [14]): > 125 mg/kg
NCCCNC1c2ccccc2CCc2ccccc21	200	60	–	> 324	> 324	60	> 125	ED50 (Mus musculus [14]): > 125 mg/kg
CN(C)CCC/N=C1\c2ccccc2CN(C)c2ccccc21	20	200	–	> 324	> 324	100	–	ED50 (Mus musculus [15]): 56 mg/kg; ED50 (Mus musculus [16]): 96 mg/kg
CN(C)CCN=C1c2ccccc2C(C)(C)c2ccccc21	200	36	> 125	> 324	> 324	> 324	> 125	–
c1ccc2c(c1)C(=NCCN1CCOCC1)c1ccccc1C1CC21 (stereo unspecified)	> 324	200	> 125	> 324	> 324	> 324	–	ED50 (Mus musculus [17]): 79 mg/kg
c1ccc2c(c1)C(=NCCN1CCCC1)c1ccccc1C1CC21 (stereo unspecified)	300	60	> 125	200	> 324	7	> 125	–
CN(C)CCCN=C1c2ccccc2CCc2ccccc21	36	60	–	> 324	> 324	20	–	ED50 (Mus musculus [18]): 24 mg/kg; ED50 (Mus musculus [19]): 34 mg/kg
CN(C)CC/N=C1\c2ccccc2CN(C)c2ccccc21	60	60	–	200	> 324	60	–	ED50 (Mus musculus [20]): 11 mg/kg; ED50 (Mus musculus [21]): 22 mg/kg
CN(C)CCN=C1c2ccccc2C2C(c3ccccc31)C2(F)F (stereo unspecified)	> 324	60	–	200	> 324	200	–	ED50 (Mus musculus [22]): 3.7 mg/kg; ED50 (Mus musculus [23]): 12.5 mg/kg
CN(C)CCN=C1c2ccccc2C2C(c3ccccc31)C2(Cl)Cl (stereo unspecified)	> 324	200	> 125	> 324	> 324	> 324	> 125	–
